In ChEMBL document CHEMBL5034013, “Discovery of VNRX-7145 (VNRX-5236 Etzadroxil): An Orally Bioavailable β-Lactamase Inhibitor for Enterobacterales Expressing Ambler Class A, C, and D Enzymes” (J Med Chem, 2021):

Experiments:
Escherichia coli [1] = experiment: Antibacterial activity against Escherichia coli expressing CTX-M-15/TEM-1 assessed as concentration required to restore ceftibuten activity incubated for 16 to 20 hrs in presence of 1 ug/ml ceftibuten by broth microdilution method; format: functional; details: time 16-20 hrs
Klebsiella pneumoniae [2] = experiment: Antibacterial activity against Klebsiella pneumoniae expressing SHV-12/TEM-1 assessed as concentration required to restore ceftibuten activity incubated for 16 to 20 hrs in presence of 1 ug/ml ceftibuten by broth microdilution method; format: functional; details: time 16-20 hrs
Escherichia coli [3] = experiment: Antibacterial activity against Escherichia coli 786978 expressing KPC assessed as concentration required to restore ceftibuten activity incubated for 16 to 20 hrs in presence of 1 ug/ml ceftibuten by broth microdilution method; format: functional; details: time 16-20 hrs
Klebsiella pneumoniae [4] = experiment: Antibacterial activity against Klebsiella pneumoniae 156309 expressing SHV-11/TEM-1/KPC-2 assessed as concentration required to restore ceftibuten activity incubated for 16 to 20 hrs in presence of 1 ug/ml ceftibuten by broth microdilution method; format: functional; details: time 16-20 hrs
Escherichia coli [5] = experiment: Antibacterial activity against Escherichia coli J53 expressing SHV-5/TEM-1/AmpC assessed as concentration required to restore ceftibuten activity incubated for 16 to 20 hrs in presence of 1 ug/ml ceftibuten by broth microdilution method; format: functional; details: time 16-20 hrs
Klebsiella pneumoniae [6] = experiment: Antibacterial activity against Klebsiella pneumoniae 196477 expressing AmpC/CMY-2/TEM-1/CTX-M-15 assessed as concentration required to restore ceftibuten activity incubated for 16 to 20 hrs in presence of 1 ug/ml ceftibuten by broth microdilution method; format: functional; details: time 16-20 hrs
Escherichia coli [7] = experiment: Antibacterial activity against Escherichia coli 664507 expressing OXA-48 assessed as concentration required to restore ceftibuten activity incubated for 16 to 20 hrs in presence of 1 ug/ml ceftibuten by broth microdilution method; format: functional; details: time 16-20 hrs
Method in brief: (§1)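 Tested against a 25-strain challenge panel of clinical E. coli and K. pneumoniae isolates carrying ESBL (n = 5), KPC (n = 11), class C (n = 4) or OXA-48 (n = 5) β-lactamases. Ceftibuten was held at 1 μg/mL while the BLI concentration varied. The read-out was the BLI concentration that rescued ceftibuten activity.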

Klebsiella pneumoniae [8] = experiment: Antibacterial activity against Klebsiella pneumoniae expressing OXA-48 assessed as concentration required to restore ceftibuten activity incubated for 16 to 20 hrs in presence of 1 ug/ml ceftibuten by broth microdilution method; format: functional; details: time 16-20 hrs
Escherichia coli [9] = experiment: (§2) In vivo antibacterial activity against Escherichia coli expressing TEM-1/CTX-M-15 infected in C3H/HeJ mouse assessed as log10 reduction in CFU in kidney at 1 to 300 mg/kg, sc administered every 12 hrs for 3 days starting from 4 days post infection and measured at 7 days post infection (reference value: 6.7 log10CFU); format: functional; details: dose 1-300 mg/kg; time 3 day
Escherichia coli [10] = experiment: as §2, with “bladder” for “kidney”, “5.8” for “6.7”; format: functional; details: dose 1-300 mg/kg; time 3 day
Escherichia coli [11] = experiment: as §2, with “urine” for “kidney”; format: functional; details: dose 1-300 mg/kg; time 3 day
Escherichia coli [12] = experiment: Antibacterial activity against Escherichia coli expressing TEM-1/SHV-12 assessed as concentration required to restore ceftibuten activity incubated for 16 to 20 hrs in presence of 1 ug/ml ceftibuten by broth microdilution method; format: functional; details: time 16-20 hrs
Escherichia coli [13] = experiment: Antibacterial activity against Escherichia coli expressing CTX-M-2 assessed as concentration required to restore ceftibuten activity incubated for 16 to 20 hrs in presence of 1 ug/ml ceftibuten by broth microdilution method; format: functional; details: time 16-20 hrs
[14] = Inhibition of bacterial beta-lactamase SHV-5 using cefotaxime as substrate preincubated for 15 mins followed by substrate addition and measured after 10 mins by spectrophotometric analysis; parameters: species or system Bacteria
Method in brief: (§3)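 IC50 is the mean of duplicate runs on separate days. A run was repeated automatically if it differed by more than 20% from the previous result.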

[15] = Inhibition of bacterial beta-lactamase KPC-2 using imipenem as substrate preincubated for 15 mins followed by substrate addition and measured after 10 mins by spectrophotometric analysis; parameters: species or system Bacteria; method in brief: as §3
Klebsiella pneumoniae [16] = experiment: Antibacterial activity against Klebsiella pneumoniae expressing TEM-1/SHV-12 assessed as concentration required to restore ceftibuten activity incubated for 16 to 20 hrs in presence of 1 ug/ml ceftibuten by broth microdilution method; format: functional; details: time 16-20 hrs
Klebsiella pneumoniae [17] = experiment: Antibacterial activity against Klebsiella pneumoniae expressing SHV-5/KPC-2/TEM-1 assessed as concentration required to restore ceftibuten activity incubated for 16 to 20 hrs in presence of 1 ug/ml ceftibuten by broth microdilution method; format: functional; details: time 16-20 hrs
Escherichia coli [18] = experiment: Antibacterial activity against Escherichia coli expressing AmpC/SHV-12/CTX-M-15/TEM-1 assessed as concentration required to restore ceftibuten activity incubated for 16 to 20 hrs in presence of 1 ug/ml ceftibuten by broth microdilution method; format: functional; details: time 16-20 hrs
Klebsiella pneumoniae [19] = experiment: Antibacterial activity against Klebsiella pneumoniae expressing SHV-1/TEM-1/KPC-2 assessed as concentration required to restore ceftibuten activity incubated for 16 to 20 hrs in presence of 1 ug/ml ceftibuten by broth microdilution method; format: functional; details: time 16-20 hrs
Klebsiella pneumoniae [20] = experiment: Antibacterial activity against Klebsiella pneumoniae expressing SHV-11/TEM-1/KPC-3 assessed as concentration required to restore ceftibuten activity incubated for 16 to 20 hrs in presence of 1 ug/ml ceftibuten by broth microdilution method; format: functional; details: time 16-20 hrs
Klebsiella pneumoniae [21] = experiment: Antibacterial activity against Klebsiella pneumoniae expressing SHV-12/TEM-1/KPC-2/AmpC assessed as concentration required to restore ceftibuten activity incubated for 16 to 20 hrs in presence of 1 ug/ml ceftibuten by broth microdilution method; format: functional; details: time 16-20 hrs
Klebsiella pneumoniae [22] = experiment: Antibacterial activity against Klebsiella pneumoniae expressing KPC-3/TEM-1/AmpC assessed as concentration required to restore ceftibuten activity incubated for 16 to 20 hrs in presence of 1 ug/ml ceftibuten by broth microdilution method; format: functional; details: time 16-20 hrs
Escherichia coli [23] = experiment: Antibacterial activity against Escherichia coli 849121 expressing KPC assessed as concentration required to restore ceftibuten activity incubated for 16 to 20 hrs in presence of 1 ug/ml ceftibuten by broth microdilution method; format: functional; details: time 16-20 hrs
Klebsiella pneumoniae [24] = experiment: Antibacterial activity against Klebsiella pneumoniae 845661 expressing KPC assessed as concentration required to restore ceftibuten activity incubated for 16 to 20 hrs in presence of 1 ug/ml ceftibuten by broth microdilution method; format: functional; details: time 16-20 hrs
Klebsiella pneumoniae [25] = experiment: Antibacterial activity against Klebsiella pneumoniae 845670 expressing KPC assessed as concentration required to restore ceftibuten activity incubated for 16 to 20 hrs in presence of 1 ug/ml ceftibuten by broth microdilution method; format: functional; details: time 16-20 hrs
Escherichia coli [26] = experiment: Antibacterial activity against Escherichia coli SI-P026TC expressing CMY-2/TEM-1 assessed as concentration required to restore ceftibuten activity incubated for 16 to 20 hrs in presence of 1 ug/ml ceftibuten by broth microdilution method; format: functional; details: time 16-20 hrs
Klebsiella pneumoniae [27] = experiment: Antibacterial activity against Klebsiella pneumonia 217917 expressing CMY-2/TEM-1 assessed as concentration required to restore ceftibuten activity incubated for 16 to 20 hrs in presence of 1 ug/ml ceftibuten by broth microdilution method; format: functional; details: time 16-20 hrs; method in brief: as §1
Klebsiella pneumoniae [28] = experiment: Antibacterial activity against Klebsiella pneumonia DOV expressing OXA-48 assessed as concentration required to restore ceftibuten activity incubated for 16 to 20 hrs in presence of 1 ug/ml ceftibuten by broth microdilution method; format: functional; details: time 16-20 hrs; method in brief: as §1
Klebsiella pneumoniae [29] = experiment: Antibacterial activity against Klebsiella pneumonia SI-C05 expressing OXA-48 assessed as concentration required to restore ceftibuten activity incubated for 16 to 20 hrs in presence of 1 ug/ml ceftibuten by broth microdilution method; format: functional; details: time 16-20 hrs; method in brief: as §1
Escherichia coli [30] = experiment: Antibacterial activity against Escherichia coli 664520 expressing OXA-48 assessed as concentration required to restore ceftibuten activity incubated for 16 to 20 hrs in presence of 1 ug/ml ceftibuten by broth microdilution method; format: functional; details: time 16-20 hrs; method in brief: as §1
[31] = Apparent permeability across apical to basolateral side in human Caco-2 cells at 5 uM measured after 2 hrs by LC-MS/MS method; format: ADME, cell-based; details: caco-2, 2 h
[32] = Apparent permeability across basolateral to apical side in human Caco-2 cells at 5 uM measured after 2 hrs by LC-MS/MS method; format: ADME, cell-based; details: caco-2, 2 h
[33] = AUC in mouse at 1.2 mg/kg, sc; format: ADME, organism-based; parameters: dose 1.2 mg/kg; details: in vivo
[34] = AUC in mouse at 12 mg/kg, sc; format: ADME, organism-based; parameters: dose 12 mg/kg; details: in vivo
Method in brief: (§4)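 Single-dose pharmacokinetics of the parent BLI in mice given subcutaneously at 1.2, 12 and 38 mg/kg. The AUC is reported in mg∗h/L and was used to check dose proportionality. The study was run to choose dosing regimens for the murine ascending UTI efficacy model.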

[35] = AUC in mouse at 38 mg/kg, sc; format: ADME, organism-based; parameters: dose 38 mg/kg; details: in vivo; method in brief: as §4
Escherichia coli [36] = experiment: as §2, with “kidney administration of compound:ceftibuten 1:1 ratio” for “kidney”, “sc” for “sc administered”; format: functional; details: dose 1-300 mg/kg; time 3 day
Escherichia coli [37] = experiment: as §2, with “urine administration of compound:ceftibuten 1:1 ratio” for “kidney”, “sc” for “sc administered”; format: functional; details: dose 1-300 mg/kg; time 3 day
Escherichia coli [38] = experiment: In vivo antibacterial activity against Escherichia coli expressing TEM-1/CTX-M-15 infected in C3H/HeJ mouse assessed as log10 reduction in CFU in bladder administration of compound:ceftibuten 1:1 ratio at 1 to 300 mg/kg, sc every 12 hrs for 3 days starting from 4 days post infection and measured at 7 days post infection (reference value: 5.8 log10CFU); details: dose 1-300 mg/kg; time 3 day

Nc1nc(/C(=C/CC(=O)O)C(=O)N[C@@H]2C(=O)N3C(C(=O)O)=CCS[C@H]23)cs1 [CEFTIBUTEN]
Activity (Escherichia coli [1]): 128 µg/mL
Activity (Klebsiella pneumoniae [2]): 32 µg/mL
Activity (Escherichia coli [3]): 8 µg/mL
Activity (Klebsiella pneumoniae [4]): 256 µg/mL
Activity (Escherichia coli [5]): 256 µg/mL
Activity (Klebsiella pneumoniae [6]): 4 µg/mL
Activity (Escherichia coli [7]): 128 µg/mL
Activity (Klebsiella pneumoniae [8]): 256 µg/mL
Activity (Escherichia coli [9]): 2 log10CFU/ml
Activity (Escherichia coli [10]): 2 log10CFU/ml
Activity (Escherichia coli [11]): 2 log10CFU/ml

CCC(=O)N[C@H]1Cc2cccc(C(=O)O)c2OB1O [LEDABORBACTAM]
Activity (Escherichia coli [12]): 0.03 µg/mL
Activity (Escherichia coli [13]): 0.004 µg/mL
IC50 [14]: 126 nM
IC50 [15]: 80 nM
Activity (Escherichia coli [1]): 0.12 µg/mL
Activity (Klebsiella pneumoniae [2]): 0.06 µg/mL
Activity (Escherichia coli [3]): 0.5 µg/mL
Activity (Klebsiella pneumoniae [4]): 0.5 µg/mL
Activity (Escherichia coli [5]): 0.03 µg/mL
Activity (Klebsiella pneumoniae [6]): 0.016 µg/mL
Activity (Escherichia coli [7]): 0.03 µg/mL
Activity (Klebsiella pneumoniae [8]): 1 µg/mL
Activity (Klebsiella pneumoniae [16]): 0.016 µg/mL
Activity (Klebsiella pneumoniae [17]): <=0.002 ug ml-1
Activity (Escherichia coli [18]): 0.016 µg/mL
Activity (Klebsiella pneumoniae [19]): 1 µg/mL
Activity (Klebsiella pneumoniae [20]): 0.06 µg/mL
Activity (Klebsiella pneumoniae [21]): 0.25 µg/mL
Activity (Klebsiella pneumoniae [22]): 0.5 µg/mL
Activity (Escherichia coli [23]): <=0.002 ug ml-1
Activity (Klebsiella pneumoniae [24]): 2 µg/mL
Activity (Klebsiella pneumoniae [25]): <=0.002 ug ml-1
Activity (Escherichia coli [26]): 0.5 µg/mL
Activity (Klebsiella pneumoniae [27]): 0.12 µg/mL
Activity (Klebsiella pneumoniae [28]): 0.016 µg/mL
Activity (Klebsiella pneumoniae [29]): 0.03 µg/mL
Activity (Escherichia coli [30]): 1 µg/mL
Papp [31]: 0.11 10^-6 cm/s
Papp [32]: 0.15 10^-6 cm/s
AUC [33]: 7800 ng·h/mL
AUC [34]: 76000 ng·h/mL
AUC [35]: 250000 ng·h/mL
Activity (Escherichia coli [36]): 2 log10CFU/ml
Activity (Escherichia coli [37]): 4 log10CFU/ml
Activity (Escherichia coli [38]): 3.2 log10CFU/ml
